The source made the active and inactive calls. The calls are words filed in the database; no cut-off is given here.
Columns and labels:
[1] = biological target: T1, Toll-like receptor 7 (Mus musculus) (UniProt P58681); test: Agonist activity at TLR7 in mouse BMDM assessed as increase in IL-12 production at 2 uM after 24 hrs by ELISA in presence of thymosin
T1 sequence (whole entry): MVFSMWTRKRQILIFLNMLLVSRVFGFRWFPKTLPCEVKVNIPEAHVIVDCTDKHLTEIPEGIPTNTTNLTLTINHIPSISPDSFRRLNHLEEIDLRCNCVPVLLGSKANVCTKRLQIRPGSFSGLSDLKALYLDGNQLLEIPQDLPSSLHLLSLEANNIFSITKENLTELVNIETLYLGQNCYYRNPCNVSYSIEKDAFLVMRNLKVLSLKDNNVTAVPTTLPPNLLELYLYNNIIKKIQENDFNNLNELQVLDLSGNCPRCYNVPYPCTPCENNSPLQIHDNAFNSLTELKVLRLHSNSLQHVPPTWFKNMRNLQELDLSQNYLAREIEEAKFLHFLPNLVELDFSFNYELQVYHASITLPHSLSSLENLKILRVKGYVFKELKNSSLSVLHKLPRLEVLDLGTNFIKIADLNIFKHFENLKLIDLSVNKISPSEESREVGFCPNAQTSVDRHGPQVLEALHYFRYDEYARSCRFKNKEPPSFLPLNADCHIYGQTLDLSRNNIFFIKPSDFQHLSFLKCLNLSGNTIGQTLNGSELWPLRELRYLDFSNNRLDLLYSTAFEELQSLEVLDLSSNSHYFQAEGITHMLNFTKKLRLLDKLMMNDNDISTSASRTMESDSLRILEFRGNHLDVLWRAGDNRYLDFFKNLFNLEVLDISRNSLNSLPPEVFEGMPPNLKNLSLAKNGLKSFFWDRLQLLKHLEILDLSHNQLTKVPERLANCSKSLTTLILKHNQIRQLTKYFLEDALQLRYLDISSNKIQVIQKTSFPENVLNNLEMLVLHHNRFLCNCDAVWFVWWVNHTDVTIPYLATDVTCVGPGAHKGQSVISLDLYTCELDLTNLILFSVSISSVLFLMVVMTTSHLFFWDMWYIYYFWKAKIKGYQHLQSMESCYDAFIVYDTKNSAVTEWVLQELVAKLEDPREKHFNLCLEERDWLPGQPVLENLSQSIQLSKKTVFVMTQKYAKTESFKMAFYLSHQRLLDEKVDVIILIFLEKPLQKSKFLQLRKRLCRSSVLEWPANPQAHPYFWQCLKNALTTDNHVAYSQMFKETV
Method in brief: (§1)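 BMDM from wild-type or TLR7−/− mice were seeded at 1 × 10^6/mL. They were incubated 24 h with 2 μM antigen conjugates, with the free ligand at 10 μM. IL-12 in culture supernatants was measured by ELISA. Data are mean ± SEM of triplicates from one of three independent experiments. Only material with endotoxin <5 EU/mg was used.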

Mus musculus [2] = test: Immunostimulatory activity in C57BL/6 mouse assessed as increase in IFN-gamma level in serum at 0.18 umol, iv after 2 to 6 hrs by luminex bead microassay in presence of thymosin relative to control; format: functional, organism-based
Method in brief: (§2)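 C57BL/6 mice (n = 5 per group) received 0.18 μmol intravenously. Serum was collected at set times after injection, and IFN-γ and IL-12 were measured by Luminex assay against saline-treated controls. Data are mean ± SEM of two independent experiments.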

Mus musculus [3] = test: Immunostimulatory activity in C57BL/6 mouse assessed as increase in IFN-gamma level in serum at 0.18 umol, iv after 2 to 48 hrs by luminex bead microassay relative to control; format: functional, organism-based; method in brief: as §2
Mus musculus [4] = species: Mus musculus; test: Immunostimulatory activity in BALB/c mouse splenocytes assessed as induction of IFN-gamma production at 10 uM after 24 hrs by ELISA in presence of BSA relative to GD2; format: functional, Splenocyte
Method in brief: (§3)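 Mouse splenocytes were seeded at 1 × 10^6/mL and incubated 24 h with serial dilutions of free ligand or conjugates. Antigen and conjugate concentrations were scaled for conjugation ratio: one-sixth for BSA, one-fifth for OVA and MSA, equal for MG7, one-quarter for thymosin. Supernatant IFN-γ and IL-12 were measured by ELISA and expressed as conjugated/free ligand ratios. Data are triplicates from one of three experiments.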

Mus musculus [5] = species: Mus musculus; test: Immunostimulatory activity in BALB/c mouse splenocytes assessed as induction of IL-12 production at 10 uM after 24 hrs by ELISA in presence of MSA relative to GD2; format: functional, Splenocyte; method in brief: as §3
[6] = biological target: T1, Toll-like receptor 7 (Mus musculus); test: Agonist activity at TLR7 in mouse BMDM assessed as increase in IL-12 production at 2 uM after 24 hrs by ELISA in presence of OVA; method in brief: as §1
Mus musculus [7] = species: Mus musculus; test: Immunostimulatory activity in BALB/c mouse splenocytes assessed as induction of IFN-gamma production at 10 uM after 24 hrs by ELISA in presence of MSA relative to GD2; format: functional, Splenocyte; method in brief: as §3
Mus musculus [8] = species: Mus musculus; test: Immunostimulatory activity in BALB/c mouse splenocytes assessed as induction of IFN-gamma production at 10 uM after 24 hrs by ELISA in presence of MG7 relative to GD2; format: functional, Splenocyte; method in brief: as §3
[9] = biological target: T1, Toll-like receptor 7 (Mus musculus); test: Agonist activity at TLR7 in mouse BMDM assessed as increase in IL-12 production at 2 uM after 24 hrs by ELISA in presence of BSA; method in brief: as §1
Mus musculus [10] = species: Mus musculus; test: Immunostimulatory activity in BALB/c mouse splenocytes assessed as induction of IL-12 production at 10 uM after 24 hrs by ELISA in presence of OVA relative to GD2; format: functional, Splenocyte; method in brief: as §3
Mus musculus [11] = test: Immunostimulatory activity in C57BL/6 mouse assessed as increase in IFN-gamma level in serum at 0.18 umol, iv after 2 to 6 hrs by luminex bead microassay in presence of BSA relative to control; format: functional, organism-based; method in brief: as §2
Mus musculus [12] = test: Immunostimulatory activity in C57BL/6 mouse assessed as increase in IgG1 level in serum at 0.83 nmol, sc administered every 7 days measured up to 30 days by ELISA in presence of BSA; format: functional, organism-based
Method in brief: (§4)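 Mice were immunized with antigen, free ligand or conjugate, and serum was collected every 7 days from day 0 to day 30. BSA- or OVA-specific IgG1 and IgG2a were measured by ELISA. Data are mean ± SEM of triplicate from one of three independent experiments.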

[13] = biological target: T1, Toll-like receptor 7 (Mus musculus); test: Agonist activity at TLR7 in mouse BMDM assessed as increase in IL-12 production at 2 uM after 24 hrs by ELISA in presence of MSA; method in brief: as §1
Mus musculus [14] = test: Immunostimulatory activity in C57BL/6 mouse assessed as increase in IFN-gamma level in serum at 0.18 umol, iv after 2 to 6 hrs by luminex bead microassay in presence of MG7 relative to control; format: functional, organism-based; method in brief: as §2
Mus musculus [15] = species: Mus musculus; test: Immunostimulatory activity in BALB/c mouse splenocytes assessed as induction of IFN-gamma production at 10 uM after 24 hrs by ELISA in presence of OVA relative to GD2; format: functional, Splenocyte; method in brief: as §3
Mus musculus [16] = species: Mus musculus; test: Immunostimulatory activity in BALB/c mouse splenocytes assessed as induction of IL-12 production at 10 uM after 24 hrs by ELISA in presence of thymosin relative to GD2; format: functional, Splenocyte; method in brief: as §3
[17] = biological target: T1, Toll-like receptor 7 (Mus musculus); test: Agonist activity at TLR7 in mouse BMDM assessed as increase in IL-12 production at 2 uM after 24 hrs by ELISA in presence of MG7; method in brief: as §1
Mus musculus [18] = species: Mus musculus; test: Immunostimulatory activity in BALB/c mouse splenocytes assessed as induction of IFN-gamma production at 10 uM after 24 hrs by ELISA in presence of thymosin relative to GD2; format: functional, Splenocyte; method in brief: as §3
Mus musculus [19] = test: Immunostimulatory activity in C57BL/6 mouse assessed as increase in IgG1 level in serum at 5 nmol, sc administered every 7 days measured up to 30 days by ELISA; format: functional, organism-based; method in brief: as §4
Mus musculus [20] = test: Immunostimulatory activity in C57BL/6 mouse assessed as increase in IgG2a level in serum at 5 nmol, sc administered every 7 days measured up to 30 days by ELISA; format: functional, organism-based; method in brief: as §4
Mus musculus [21] = species: Mus musculus; test: Immunostimulatory activity in BALB/c mouse splenocytes assessed as induction of IL-12 production at 10 uM after 24 hrs by ELISA in presence of BSA relative to GD2; format: functional, Splenocyte; method in brief: as §3
Mus musculus [22] = test: Immunostimulatory activity in C57BL/6 mouse assessed as increase in IgG1 level in serum at 1 nmol, sc administered every 7 days measured up to 30 days by ELISA in presence of OVA; format: functional, organism-based; method in brief: as §4
Mus musculus [23] = test: Immunostimulatory activity in C57BL/6 mouse assessed as increase in IgG2a level in serum at 0.83 nmol, sc administered every 7 days measured up to 30 days by ELISA in presence of BSA; format: functional, organism-based; method in brief: as §4
Mus musculus [24] = species: Mus musculus; test: Immunostimulatory activity in BALB/c mouse splenocytes assessed as induction of IL-12 production at 10 uM after 24 hrs by ELISA in presence of MG7 relative to GD2; format: functional, Splenocyte; method in brief: as §3
Mus musculus [25] = test: Immunostimulatory activity in C57BL/6 mouse assessed as increase in IgG2a level in serum at 1 nmol, sc administered every 7 days measured up to 30 days by ELISA in presence of OVA; format: functional, organism-based; method in brief: as §4
Mus musculus [26] = test: Immunostimulatory activity in C57BL/6 mouse assessed as increase in IFN-gamma level in serum at 0.18 umol, iv after 2 to 6 hrs by luminex bead microassay in presence of OVA relative to control; format: functional, organism-based; method in brief: as §2
Mus musculus [27] = test: Immunostimulatory activity in C57BL/6 mouse assessed as increase in IFN-gamma level in serum at 0.18 umol, iv after 2 to 6 hrs by luminex bead microassay in presence of MSA relative to control; format: functional, organism-based; method in brief: as §2
Mus musculus [28] = test: Immunostimulatory activity in C57BL/6 mouse assessed as increase in IFN-gamma level in serum at 0.18 umol, iv at 2 hrs by luminex bead microassay relative to control; format: functional, organism-based; method in brief: as §2
Mus musculus [29] = species: Mus musculus; test: Immunostimulatory activity in BALB/c mouse splenocytes assessed as induction of IFN-gamma production at 10 uM after 24 hrs by ELISA relative to GD2; format: functional, Splenocyte; method in brief: as §3
Mus musculus [30] = species: Mus musculus; test: Immunostimulatory activity in BALB/c mouse splenocytes assessed as induction of IL-12 production at 10 uM after 24 hrs by ELISA relative to GD2; format: functional, Splenocyte; method in brief: as §3

SMILES: COCCOc1nc(N)c2nc(O)n(CCCC(=O)O)c2n1
- Activity [1]: Active
- Activity (Mus musculus [2]): Active
- Activity (Mus musculus [3]): inactive
- fold change (FC) (Mus musculus [4]): 488
- fold change (FC) (Mus musculus [5]): 42
- Activity [6]: Active
- fold change (FC) (Mus musculus [7]): 575
- fold change (FC) (Mus musculus [8]): 550
- Activity [9]: Active
- fold change (FC) (Mus musculus [10]): 175
- Activity (Mus musculus [11]): Active
- Activity (Mus musculus [12]): Active
- Activity [13]: Active
- Activity (Mus musculus [14]): Active
- fold change (FC) (Mus musculus [15]): 73
- fold change (FC) (Mus musculus [16]): 409
- Activity [17]: Active
- fold change (FC) (Mus musculus [18]): 1511
- Activity (Mus musculus [19]): inactive
- Activity (Mus musculus [20]): inactive
- fold change (FC) (Mus musculus [21]): 16
- Activity (Mus musculus [22]): Active
- Activity (Mus musculus [23]): Active
- fold change (FC) (Mus musculus [24]): 52
- Activity (Mus musculus [25]): Active
- Activity (Mus musculus [26]): Active
- Activity (Mus musculus [27]): Active

SMILES: COCCOc1nc(N)c2nc(O)n(Cc3ccc(C=O)cc3)c2n1
- Activity (Mus musculus [3]): inactive
- Activity (Mus musculus [28]): Active
- fold change (FC) (Mus musculus [29]): 524
- fold change (FC) (Mus musculus [30]): 61

Source: ChEMBL document CHEMBL3576817, “Synthesis and Evaluation of Conjugates of Novel TLR7 Inert Ligands as Self-Adjuvanting Immunopotentiators” (2015)
